Screening results: PubChem BioAssay, Broad Institute
SR-BI HDL uptake: inhibitors of SR-BI mediated HDL lipid uptake, primary screen, ldlA[mSR-BI] cells, fluorescence, single point; ldlA[mSR-BI] CHO cells, DiI-HDL uptake fluorescence, 3 h; inhibition, % at 12.5 µM; Scavenger receptor class B member 1 (Mus musculus), Q61009; actives 0.96% (n = 320,000); AID 488896, 2010;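 active = mean replicate inhibition of at least 70% and a set share of replicates each scoring 70 or more; inconclusive = meets just one of the two criteria; inactive = fails both criteria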;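 note: 0% = median of neutral control wells and 100% = median of positive control wells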
SR-BI DiI-HDL act: activators of SR-BI mediated DiI-HDL uptake, primary screen, ldlA[mSR-BI] CHO cells, DiI fluorescence. 3 h; 100 = double the neutral-control signal. activation, % at 12.5 µM. actives 0.096% (n = 320,000). AID 504775, 2011;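 active = mean replicate activation of at least 60% and every replicate at or above 60%; inconclusive = mean or all-replicate condition met, but not both; inactive = mean below 60% and not all replicates reaching 60%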;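 note: 0% = median plate neutral-control signal and 100% = twice that signal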
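material = CHO ldlA[mSR-BI] cells | medium = Ham's F12 with 0.5% BSA, HEPES 25 mM, pH 7.4 | reagent = fluorescent DiI-HDL, 10 µg/mL final | compound dosing = single-point compound dose | incubation = 3 h, 37 °C | measured by = bottom-read fluorescence, 550/595 nm | measure = HDL uptake via cellular fluorescence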
dFosB act-1: activators of delta FosB homodimer, primary screen, biochemical, fluorescence polarization, TAMRA-CDK5 oligo, single point; Protein FosB (Mus musculus), P13346; purified delta FosB; percent of positive-control signal above neutral wells; activation, % at 25 µM; actives 0.99% (n = 340,000);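 active = mean activation above about 17%, with every replicate also reaching it, limit read from the data, passing the limit was not always enough; inconclusive = only one of the two conditions met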
Target sequence (P13346 whole entry, looked up): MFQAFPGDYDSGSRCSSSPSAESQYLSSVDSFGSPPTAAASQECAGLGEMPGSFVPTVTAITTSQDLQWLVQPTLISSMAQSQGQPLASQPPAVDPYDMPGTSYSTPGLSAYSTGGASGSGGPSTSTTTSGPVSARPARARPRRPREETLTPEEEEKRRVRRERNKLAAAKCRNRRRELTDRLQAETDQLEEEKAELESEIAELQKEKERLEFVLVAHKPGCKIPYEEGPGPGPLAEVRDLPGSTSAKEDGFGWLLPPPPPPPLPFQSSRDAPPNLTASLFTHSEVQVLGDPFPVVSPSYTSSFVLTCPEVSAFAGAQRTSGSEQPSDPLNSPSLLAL
CDK5 p35 inh: inhibitors of human CDK5/p35 kinase, primary screen, biochemical, single concentration | Cyclin-dependent kinase 5 (Homo sapiens) + Cyclin-dependent kinase 5 activator 1 (Homo … | inhibition, % at 10 µM | Recombinant CDK5/p35, ADP-Glo luminescence, 60 min | actives 0.01% (n = 330,000);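 active = highest replicate inhibition of at least 50% and at least 75% of replicates reaching 50%; inconclusive = only one of the two criteria met; inactive = both criteria failed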;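 note: plate controls were DMSO neutral control for no effect and GW8510 at 10 µM for full effect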
dFosB act-2: activators of mouse delta FosB DNA binding, confirmation, biochemical, fluorescence polarization, TAMRA-CDK5 oligo, cherry-picked samples. 2,400 tested, under 10 active. activation, % at 24.9 µM. AID 588690, 2011. purified delta FosB; normalised: neutral wells 0, positive control 100. shares compounds with dFosB act-1;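 active = highest replicate activation at or above 34% and every replicate reaching that threshold; inconclusive = meets only one of the two criteria; inactive = meets neither criterion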;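 note: higher polarization means more probe DNA bound by delta FosB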
* = called active by the depositor; u = inconclusive; x = not tested or not shown. Only some compounds are listed: those with a hit (about 2% of all), similar ones and a draw of the others.

SMILES	SR-BI HDL uptake	SR-BI DiI-HDL act	dFosB act-1	CDK5 p35 inh	dFosB act-2
Cc1cccc(NC(=O)/C(C#N)=C/c2cn(CC(=O)NCc3ccco3)c3ccccc23)c1C	30	-30	37*	1	0
Cc1ccc(C23CCC(=O)N2C(C(=O)O)CS3)c(C)c1 (stereo not drawn)	x	x	0	0	x
CCOc1ccc(NC(=O)CN(C)C(=O)Cc2c(C)nc3ccccc3c2C)cc1OCC	49	-49	-15	1	x
COc1ccccc1-c1nnc(SC(C)C(=O)Nc2ccc(C(N)=O)cc2)o1 (stereo not drawn)	-17	17	-1	-1	x
Cc1oc2c(c(C)cc3oc(=O)c(CC(=O)N[C@@H](CCCNC(N)=O)C(=O)O)c(C)c32)c1C	-4	4	15	0	x
C/C(=N/NC(=O)CSCc1ccc(Cl)cc1)c1cccc(NC(=O)c2ccccc2)c1	81*	-81	38*	-1	2
CSCCC(NC(=O)c1ccccc1Cl)C(=O)N1CC(C)OC(C)C1 (stereo not drawn)	-14	14	-4	0	x
CC(=O)c1ccc(NC(=O)c2ccc(-n3cnnn3)cc2)cc1	8	-8	24*	2	2
Cc1ccccc1N1C(=O)CN(Cc2sccc2C)C1=S	2	-2	8	0	x
CC(C)(C)c1ccc(C(CC(=O)O)NC(=O)C23CC4CC(CC(C4)C2)C3)cc1 (stereo not drawn)	x	x	-3	-1	x
COc1ccc2cc3cc(C(=O)NCc4ccc5c(c4)OCO5)oc3nc2c1	0	0	17*	0	-1
Cc1cc(N/N=C/c2ccc(Cl)cc2Cl)nc(NCc2ccccc2)n1	15	-15	u	0	x
O=S(=O)(Nc1ccc2c(c1)nc1n2CCN(Cc2ccccc2)C1)c1ccccc1	12	-12	24*	-1	-3
Cc1ccc(-c2cc(C(=O)NCc3ccc4c(c3)OCO4)[nH]n2)c(O)c1C	-6	6	21*	-2	-2
Cc1nc(NC(=O)/C=C/c2ccccc2)sc1C(=O)Nc1ccc(Cl)cc1	42	-42	31*	-1	0
O=C(/C=C/c1cccnc1)c1ccc(NC(=O)c2cccc(Br)c2)cc1	31	-31	46*	0	1
Cc1ccccc1NC(=O)c1sc2nc(N3CCOCC3)c3c(c2c1N)CCCC3	69	-69	-10	x	x
COc1ccc(Cc2nnc(SCC(=O)N(C)CC(=O)Nc3ccc(C)cc3)o2)cc1	8	-8	-9	-1	x
COc1ccc(NC(=O)C2CCCN(c3nn4c(=O)cc(C)nc4s3)C2)c(OC)c1 (stereo not drawn)	13	-13	3	-3	x
O=C(Nc1cccc(Cl)c1)c1ccc2c(c1)SC1=NS(=O)(=O)CCN12	48	-48	26*	0	-1
COC(=O)c1cn(NC(=O)COc2ccc(Cl)cc2)c(=O)c2ccccc12	-6	6	32*	0	6
COc1ccc(C(=O)Nc2ccc(-c3nnn(CC(=O)N4CCN(C(=O)c5ccco5)CC4)n3)cc2)cc1	67	-67	68*	0	-1
O=C(Nc1cccc(Cl)c1N1CCOCC1)c1ccc(Br)o1	18	-18	-2	-1	x
O=C(Nc1ccc(-c2ccc3nncn3n2)cc1)c1ccc(Br)o1	x	x	54*	1	4
O=C(c1ccc([N+](=O)[O-])cc1)n1nc(-c2ccccc2)nc1NCc1ccc(F)cc1	-20	20	-8	-3	x
SMILES	SR-BI HDL uptake	SR-BI DiI-HDL act	dFosB act-1	CDK5 p35 inh	dFosB act-2
Oc1ccc2ccccc2c1-c1sc(Nc2ccccc2)n[n+]1-c1ccc(F)cc1	26	-26	10	-2	x
CC(C)C[C@H]1CN([C@@H](CC(C)C)CN2CCCC2CN2C(=S)NC[C@@H]2Cc2ccc(O)cc2)C(=S)N1CCc1ccccc1 (stereo partly drawn)	2	-2	25*	0	3
COc1ccccc1NC(=O)Cn1nnc(C(=O)NCCc2ccccc2)c1N	30	-30	40*	-1	1
Cc1ccc(NC(=O)c2cc(-c3ccc4c(c3)OCO4)on2)cc1	-26	26	18*	1	3
Cc1nnc(N2CCCC(C(=O)NCc3cccc(F)c3)C2)c2nn(-c3ccccc3)c(C)c12 (stereo not drawn)	13	-13	-20	0	x
Cc1ccccc1CNC(=O)C1CCCN(c2nnc(C)c3c(C)n(-c4ccccc4)nc23)C1 (stereo not drawn)	5	-5	18*	1	-4
COc1ccc(NC(=O)Cn2nnc(C(=O)NCc3cccs3)c2N)cc1Cl	-2	2	35*	1	5
COC(=O)c1ccc(Cn2nc([N+](=O)[O-])c(Br)c2C)cc1	3	-3	-3	1	x
COc1ccc(C2CC(c3ccc(C)cc3)=NN2C(=O)CCC(=O)O)cc1OC (stereo not drawn)	-5	5	-5	-2	x
O=C(/C=C/c1ccc(S(=O)(=O)N2CCOCC2)cc1)N1CCCCC1	-13	13	-1	-2	x
Nc1c(C(=O)NCc2cccs2)nnn1CC(=O)Nc1cccc(Cl)c1	-1	1	21*	0	-2
CCOc1ccc(NC(=O)c2ccc3c(c2)N(Cc2ccc(F)cc2)C(=O)CS3=O)cc1 (stereo not drawn)	17	-17	-6	1	x
O=C(NNC(=O)c1ccc(NC(=O)c2ccccc2)cc1)c1ccccc1	27	-27	18*	0	2
COc1cc(NC(=O)c2ccc(Br)cc2)c(OC)cc1NC(=O)c1ccccc1	57	-57	3	0	x
NS(=O)(=O)c1ccc(NC(=S)NC(=O)/C=C/c2cccs2)cc1	-8	8	26*	3	1
CC(=O)Nc1ccc(S(=O)(=O)NCC2CCC(C(=O)NCCC3=CCCCC3)CC2)cc1 (stereo not drawn)	39	-39	63*	1	5
CCCc1cnc(N2CCN(C(=O)c3c(-c4ccccc4)noc3C)CC2)nc1	2	-2	3	1	x
Cc1ccc2oc(-c3ccc(NC(=O)c4ccc5c(c4)OCO5)cc3)nc2c1	60	-60	45*	0	2
Cc1cc(C)c2sc(NC(=O)c3ccc(N4C(=O)CCC4=O)cc3)nc2c1	x	x	80*	-1	7
O=C(NCc1ccco1)c1ccc2c(=O)n(-c3ccccc3)c(=S)[nH]c2c1	-7	7	35*	-2	6
Cc1cccc(OCC(=O)Nc2ccc(S(=O)(=O)Nc3onc(C)c3C)cc2)c1C	5	-5	-10	1	x
COc1ccc(CCNC(=O)c2ccc3c(c2)S(=O)(=O)N=C2CCCCCN23)cc1	-4	4	-15	1	x
N#Cc1ccc(OCC(=O)NCC2COc3ccccc3O2)cc1 (stereo not drawn)	0	0	3	-1	x
NC(=O)N=Nc1c2[nH]c3ccccc3nc-2c2ccccc12	-3	3	-5	-1	x
